Assay results: ChEMBL document CHEMBL4725432, “Dethioacylation by Sirtuins 1-3: Considerations for Drug Design Using Mechanism-Based Sirtuin Inhibition” (ACS Med Chem Lett, 2020)
Activity calls are given as the source filed them. The rule behind the calls is not given here.

Target: T1, NAD-dependent protein deacetylase sirtuin-1 (Homo sapiens, UniProt Q96EB6)
T1 sequence (Q96EB6 whole entry): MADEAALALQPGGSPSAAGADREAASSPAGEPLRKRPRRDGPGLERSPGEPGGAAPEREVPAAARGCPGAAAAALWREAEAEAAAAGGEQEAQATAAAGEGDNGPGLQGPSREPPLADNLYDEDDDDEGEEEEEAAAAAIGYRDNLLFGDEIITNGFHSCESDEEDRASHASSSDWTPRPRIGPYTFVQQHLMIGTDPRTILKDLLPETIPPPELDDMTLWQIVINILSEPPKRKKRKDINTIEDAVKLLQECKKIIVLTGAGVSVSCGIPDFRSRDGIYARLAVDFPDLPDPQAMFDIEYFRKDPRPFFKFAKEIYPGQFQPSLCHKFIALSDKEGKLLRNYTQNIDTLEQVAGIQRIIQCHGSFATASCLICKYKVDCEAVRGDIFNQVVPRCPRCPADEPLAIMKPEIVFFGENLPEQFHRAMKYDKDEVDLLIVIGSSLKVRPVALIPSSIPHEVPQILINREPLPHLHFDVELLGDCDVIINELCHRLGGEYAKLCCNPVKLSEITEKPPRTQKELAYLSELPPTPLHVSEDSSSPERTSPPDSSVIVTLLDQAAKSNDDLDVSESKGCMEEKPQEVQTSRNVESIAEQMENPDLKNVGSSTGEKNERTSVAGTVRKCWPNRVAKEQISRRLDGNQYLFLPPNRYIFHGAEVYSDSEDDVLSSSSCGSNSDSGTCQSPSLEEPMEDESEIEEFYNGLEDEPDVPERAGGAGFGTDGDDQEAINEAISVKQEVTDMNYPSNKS
Test: Inhibition of human recombinant N-terminal GST-tagged SIRT1 (193 to 741 residues) expressed in Escherichia coli using Ac-Gln-Pro-Lys-Lys(Ac)-AMC (oxo-10) as substrate by fluorescence assay
Settings: not given

Row | Compound | IC50
1 | CCNC(=S)NCCCC[C@H](NC(=O)OCc1ccccc1)C(=O)N[C@@H](Cc1c[nH]c2ccccc12)C(=O)NC(C)C | 1.9 µM
2 | CC(C)NC(=O)[C@H](Cc1c[nH]c2ccccc12)NC(=O)[C@H](CCCCNC(N)=S)NC(=O)OCc1ccccc1 | 0.98 µM

Target: T2, NAD-dependent protein deacetylase sirtuin-2 (Homo sapiens) (UniProt Q8IXJ6)
T2 sequence (whole entry): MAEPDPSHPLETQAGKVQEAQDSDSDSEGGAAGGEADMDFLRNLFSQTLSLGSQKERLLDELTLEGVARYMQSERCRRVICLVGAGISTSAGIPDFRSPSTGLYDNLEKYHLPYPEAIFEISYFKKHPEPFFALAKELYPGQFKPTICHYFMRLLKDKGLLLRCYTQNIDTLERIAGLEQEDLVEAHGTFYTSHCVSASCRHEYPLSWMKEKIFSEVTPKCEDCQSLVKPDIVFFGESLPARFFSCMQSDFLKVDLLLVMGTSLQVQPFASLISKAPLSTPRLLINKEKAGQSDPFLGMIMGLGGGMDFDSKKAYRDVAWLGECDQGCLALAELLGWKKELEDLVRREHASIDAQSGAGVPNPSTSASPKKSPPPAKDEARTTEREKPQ
Test: Inhibition of human C-terminal His-tagged SIRT2 (50 to 356 residues) expressed in Escherichia coli using Ac-Gln-Pro-Lys-Lys(pro)-AMC (oxo-11) as substrate at 10 uM by fluorescence assay relative to control
Settings: not given

Row | Compound | inhibition
3 | CCNC(=S)NCCCC[C@H](NC(=O)OCc1ccccc1)C(=O)N[C@@H](Cc1c[nH]c2ccccc12)C(=O)NC(C)C | 71%
4 | CC(C)NC(=O)[C@H](Cc1c[nH]c2ccccc12)NC(=O)[C@H](CCCCNC(N)=S)NC(=O)OCc1ccccc1 | 28%

Target: T3, NAD-dependent protein deacetylase sirtuin-3, mitochondrial (Homo sapiens) (UniProt Q9NTG7)
T3 sequence (whole entry): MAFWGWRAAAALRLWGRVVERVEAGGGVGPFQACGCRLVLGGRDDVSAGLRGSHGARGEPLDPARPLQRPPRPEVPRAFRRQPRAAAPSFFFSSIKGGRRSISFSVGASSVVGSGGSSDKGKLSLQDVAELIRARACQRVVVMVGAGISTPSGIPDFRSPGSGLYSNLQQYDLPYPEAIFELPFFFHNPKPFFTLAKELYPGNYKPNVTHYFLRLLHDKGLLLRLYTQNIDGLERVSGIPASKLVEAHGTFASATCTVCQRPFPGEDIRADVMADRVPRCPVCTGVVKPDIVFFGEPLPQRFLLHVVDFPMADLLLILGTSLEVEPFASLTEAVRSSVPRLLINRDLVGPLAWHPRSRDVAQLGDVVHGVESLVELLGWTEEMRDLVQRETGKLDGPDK
Test: Inhibition of human N-terminal GST-tagged SIRT3 (102 to 399 residues) expressed in Escherichia coli using Ac-Gln-Pro-Lys-Lys(but)-AMC (oxo-12) as substrate at 10 uM by fluorescence assay relative to control
Settings: not given

Row | Compound | inhibition
5 | CCNC(=S)NCCCC[C@H](NC(=O)OCc1ccccc1)C(=O)N[C@@H](Cc1c[nH]c2ccccc12)C(=O)NC(C)C | 2%
6 | CC(C)NC(=O)[C@H](Cc1c[nH]c2ccccc12)NC(=O)[C@H](CCCCNC(N)=S)NC(=O)OCc1ccccc1 | 2%

Target: T4, NAD-dependent protein deacetylase sirtuin-1 (Homo sapiens) (UniProt Q96EB6)
T4 sequence (whole entry): T1 sequence (Q96EB6 whole entry)
Test: Inhibition of human N-terminal GST-tagged SIRT1 (193 to 741 residues) expressed in Escherichia coli preincubated with NAD+ for 30 mins using Ac-Gln-Pro-Lys-Lys(Ac)-AMC (oxo-10) as substrate at 1 to 100 uM measured after 90 mins by fluorescence assay
Settings: dose microM 1-100, time 120.0 min
How it was run: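 Recombinant SIRT1 (100 nM) preincubated 30 min with compound, either with or without NAD+ (500 μM), before the fluorogenic deacetylation read-out. Single-dose %-inhibition. Two independent experiments in duplicate, standard deviation.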

Row | Compound | inhibition
7 | NC(=O)C1CCCc2c1[nH]c1ccc(Cl)cc21 (stereo not drawn) | inactive
8 | CCCC(=S)NCCCC[C@H](NC(=O)OCc1ccccc1)C(=O)Nc1ccccc1 | inactive
9 | CC(=S)NCCCC[C@H](NC(=O)OCc1ccccc1)C(=O)Nc1ccccc1 | inactive
10 | CCNC(=S)NCCCC[C@H](NC(=O)OCc1ccccc1)C(=O)N[C@@H](Cc1c[nH]c2ccccc12)C(=O)NC(C)C | Active
11 | CC(C)NC(=O)[C@H](Cc1c[nH]c2ccccc12)NC(=O)[C@H](CCCCNC(N)=S)NC(=O)OCc1ccccc1 | Active

Target: T3, NAD-dependent protein deacetylase sirtuin-3, mitochondrial (Homo sapiens)
Test: Inhibition of human recombinant N-terminal GST-tagged SIRT3 (102 to 399 residues) deacetylation activity in presence of substrate and NAD+ at 15 uM after 60 mins measured by reversed-phase UPLC-MS analysis relative to control
Settings: not given

Row | Compound | inhibition
12 | CCCC(=S)NCCCC[C@H](NC(=O)OCc1ccccc1)C(=O)Nc1ccccc1 | inactive
13 | CC(=S)NCCCC[C@H](NC(=O)OCc1ccccc1)C(=O)Nc1ccccc1 | inactive

Test system: not listed separately
Test: Metabolic stability of compound in human serum assessed as half life incubated for >10 mins measured after 90 mins by HPLC analysis
Format: ADME, cell-free
Settings: not given

Row | Compound | half-life
14 | CCNC(=S)NCCCC[C@H](NC(=O)OCc1ccccc1)C(=O)N[C@@H](Cc1c[nH]c2ccccc12)C(=O)NC(C)C | < 1 h
15 | CC(C)NC(=O)[C@H](Cc1c[nH]c2ccccc12)NC(=O)[C@H](CCCCNC(N)=S)NC(=O)OCc1ccccc1 | > 7 h

Test system: not listed separately
Test: Metabolic stability of compound in human serum assessed as drug degradation incubated for >10 mins measured after 90 mins by HPLC analysis
Format: ADME, cell-free
Settings: 1.5 h

Row | Compound | Activity
16 | CCNC(=S)NCCCC[C@H](NC(=O)OCc1ccccc1)C(=O)N[C@@H](Cc1c[nH]c2ccccc12)C(=O)NC(C)C | Not Active

Target: T4, NAD-dependent protein deacetylase sirtuin-1 (Homo sapiens)
Test: Inhibition of SIRT1 in HEK293 cells assessed as increase in p53 acetylation co-treated with TSA at 25 uM for 6 hrs by western blot analysis
Format: cell-based
Settings: not given
How it was run: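 HEK293 cells exposed 6 h to compound at 25 μM together with TSA (1 μM). Whole-cell lysates immunoblotted for Ac-p53 (K382) and total p53. Ratio Ac-p53/p53 normalized to DMSO control. Two independent experiments in duplicate, SEM.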

Row | Compound | inhibition
17 | NC(=O)C1CCCc2c1[nH]c1ccc(Cl)cc21 (stereo not drawn) | Active

Target: T1, NAD-dependent protein deacetylase sirtuin-1
Test: Inhibition of human recombinant SIRT1 expressed in Escherichia coli in presence of acyl peptide acetyl-H3K9 as substrate incubated for 5 mins by HPLC analysis
Settings: not given

Row | Compound | IC50
18 | CCCC(=S)NCCCC[C@H](NC(=O)OCc1ccccc1)C(=O)Nc1ccccc1 | 12 µM
19 | CC(=S)NCCCC[C@H](NC(=O)OCc1ccccc1)C(=O)Nc1ccccc1 | 6.5 µM

Target: T2, NAD-dependent protein deacetylase sirtuin-2 (Homo sapiens)
Test: Inhibition of human recombinant SIRT2 expressed in Escherichia coli in presence of acyl peptide acetyl-H3K9 as substrate at 100 uM incubated for 5 mins by HPLC analysis relative to control
Settings: not given

Row | Compound | inhibition
20 | CCCC(=S)NCCCC[C@H](NC(=O)OCc1ccccc1)C(=O)Nc1ccccc1 | 88%

Target: T3, NAD-dependent protein deacetylase sirtuin-3, mitochondrial (Homo sapiens)
Test: Inhibition of human recombinant SIRT3 expressed in Escherichia coli BL21 in presence of acyl peptide acetyl-H3K9 as substrate at 100 uM incubated for […] mins by HPLC analysis relative to control
Settings: time 5.0 min

Row | Compound | inhibition
21 | CCCC(=S)NCCCC[C@H](NC(=O)OCc1ccccc1)C(=O)Nc1ccccc1 | 23%

Target: T4, NAD-dependent protein deacetylase sirtuin-1 (Homo sapiens)
Test: Inhibition of human recombinant N-terminal GST-tagged SIRT1 (193 to 741 residues) deacetylation activity in presence of substrate and NAD+ at 15 uM after 60 mins by reversed-phase UPLC-MS analysis relative to control
Settings: not given

Row | Compound | inhibition
22 | CCCC(=S)NCCCC[C@H](NC(=O)OCc1ccccc1)C(=O)Nc1ccccc1 | inactive
23 | CC(=S)NCCCC[C@H](NC(=O)OCc1ccccc1)C(=O)Nc1ccccc1 | inactive
